Assay outcomes from PubChem BioAssay.
hERG rescue: compounds protecting human hERG from proarrhythmic drug block | Q12809 | CHO-hERG, FluxOR thallium flux, dofetilide IC70 present | activation (rescue from dofetilide block), less the hit threshold, % at 10 µM | 310,000 compounds, 0.51% hits;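 active = activation above the mean of controls blocked by dofetilide plus 5 SD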;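 also: thallium influx through hERG after potassium depolarization seen as dye fluorescence rise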
KCNK3 inh: human KCNK3 channel inhibition, primary screen; CHO-KCNK3 thallium flux, FluxOR fluorescence; hits give low values; B-score at 10 µM; 340,000 compounds, 0.84% hits; AID 602410;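 active = B-score under library mean minus 4 SD, starting fluorescence ratio at most library mean plus 5 SD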;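 also: more negative B-score means stronger inhibition of thallium flux through KCNK3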
Target sequence (O14649 whole entry, looked up): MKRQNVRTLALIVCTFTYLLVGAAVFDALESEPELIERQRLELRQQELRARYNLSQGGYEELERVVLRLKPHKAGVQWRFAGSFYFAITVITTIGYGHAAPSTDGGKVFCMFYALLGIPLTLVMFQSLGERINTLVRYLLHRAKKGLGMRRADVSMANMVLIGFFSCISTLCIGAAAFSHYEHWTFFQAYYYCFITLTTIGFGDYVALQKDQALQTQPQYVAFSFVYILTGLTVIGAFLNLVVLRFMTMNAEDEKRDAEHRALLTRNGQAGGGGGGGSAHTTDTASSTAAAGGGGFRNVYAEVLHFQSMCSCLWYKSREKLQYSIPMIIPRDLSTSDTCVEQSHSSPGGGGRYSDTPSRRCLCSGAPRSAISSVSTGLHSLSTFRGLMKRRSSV
KCNK9 inh: human KCNK9 channel inhibition. B-score at 10 µM. HEK293 KCNK9, FluxOR thallium flux fluorescence; hits give low values. 310,000 compounds, 1.2% hits;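 active = ratio B-score over 3 SD below the library mean, with starting fluorescence within 5 SD of its mean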;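 also: negative B-score means less thallium flux so channel inhibition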
KCNQ1 pot: potentiators or activators of human KCNQ1 potassium channel; AID 2648; 310,000 compounds, 0.35% hits; P51787; CHO-K1 KCNQ1, thallium flux FluxOR fluorescence; hits give high values; B-score at 10 µM;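 active = fluorescence ratio B-score, a plate-corrected score, at least three library SD, with initial intensity B-score within 5 SD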
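Material: CHO-K1 cells stably expressing KCNQ1. Medium: assay buffer for compound exposure, DMSO matched across wells. Reagent: K+/Tl+ depolarizing stimulus. Compound dosing: single-concentration screen. Times: 37 °C overnight plating, 90-min dark dye load, 20-min compound pretreatment. Technique: FluxOR Tl+ flux fluorescence.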
KCNQ1 inh: blocks the human KCNQ1 potassium channel; 310,000 compounds, 1.3% hits; CHO-K1 KCNQ1, FluxOR thallium flux fluorescence; hits give high values; B-score at 10 µM;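 active = compounds whose thallium flux B-score, printed positive for inhibition, exceeds three library SD while starting fluorescence stays within three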;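 also: channel opened by potassium depolarization with thallium stimulus after 20 min compound exposure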
KCNK3 inh conf: human KCNK3 channel inhibition, confirmation assay. CHO-KCNK3 thallium flux, FluxOR fluorescence; 0% buffer, 100% carvedilol maximal block. 2,400 compounds, 99% hits. AID 651638. ratio percent of control, % at 10 µM. shares compounds with KCNK3 inh;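 active = ratio percent of control, averaged over triplicates, above buffer control mean plus 5 SD, cut at about 64% in these data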;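 also: ratio is the fluorescence rise from min to max over baseline after thallium stimulus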
KCNK3 noninduced: activity in cells without induced KCNK3 expression; shares compounds with KCNK3 inh; non-induced KCNK3 parental cells, FluxOR thallium flux; hits give low values; thallium flux ratio (lower = more inhibition) at 10 µM; 2,400 compounds, 40% hits; AID 651747;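 active = thallium flux ratio, averaged over three wells, more than 5 SD below the buffer control mean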;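 also: host cells are CHO cells without KCNK3 induction; ratio is peak minus trough fluorescence over baseline then normalized to buffer controls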
An asterisk follows results filed as active; i = inactive; x = no result shown. The list is not random: actives were taken first. Their share in the collection is about 3.1%.

SMILES	hERG rescue	KCNK3 inh	KCNK9 inh	KCNQ1 pot	KCNQ1 inh	KCNK3 inh conf	KCNK3 noninduced
COCCn1c(-c2ccc(Cl)cc2Cl)nc2c(c(=O)c3ccccc3n2C)c1=O	-8.0	i	i	i	i	x	x
COc1ccc(CN2CCCC(N3CCN(c4cccc(Cl)c4)CC3)C2)cc1OC (centres undefined)	-5.4	i	i	i	i	x	x
Fc1ccc(C(c2nnnn2Cc2cccs2)N2CCN(c3ccccc3)CC2)cc1 (centres undefined)	-11.0	-10.1*	-7.35*	i	i	102.0*	i
CCOC(=O)/C(C#N)=C/c1cc(C)n(-c2ccc(C)cc2)c1C	-3.8	-9.58*	i	i	i	109.7*	i
CCOc1nc(SCCOc2ccccc2)nc(N(C)C)n1	-3.7	-9.64*	i	i	i	98.3*	i
CSc1nsc(/C=C/Nc2ccc(C)c(C)c2)c1C#N	-7.6	i	i	i	i	x	x
Cc1ccc(S(=O)(=O)N2CCOCC2)cc1C(=O)O	-7.4	i	i	i	i	x	x
N#CC(c1ccc(O)cc1)N1CCN(C(C#N)c2ccc(O)cc2)CC1 (centres undefined)	x	i	x	x	x	x	x
Cc1cc2oc(=O)cc(CN(C)Cc3cccc(F)c3)c2cc1C	-8.3	-8.73*	i	i	i	112.0*	i
CC1Cc2ccccc2N1Cc1cccc([N+](=O)[O-])c1 (centres undefined)	-6.9	-13.5*	i	i	i	109.3*	i
CCOP(=O)(OCC)c1nc(-c2ccc(Br)cc2)oc1N1CCCCC1	-2.8	-10.2*	i	i	i	101.7*	i
CCCc1cc(C(=O)Nc2ccc(C(=O)c3ccccc3)cc2)n(C)n1	-15.2	-13.4*	i	i	i	132.3*	0.15*
Cc1ccccc1CN(C)Cc1cc(=O)oc2c(C)c(C)ccc12	-20.8	-10.6*	i	i	9*	118.3*	0.135*
Cc1c(C(=O)N2CCN(S(=O)(=O)c3ccccc3F)CC2)oc2c(Cl)cccc12	x	i	x	x	x	x	x
Fc1ccc(OCc2nc(-c3ccc(Br)o3)no2)c(F)c1	-6.9	i	i	i	i	x	x
O=C(Oc1cccc([N+](=O)[O-])c1)N1CCCCC1	-2.6	i	i	i	i	x	x
Cc1cc(C)cc(NC(=S)Nc2ccc(Cl)c(Cl)c2)c1	-17.7	-13.6*	i	i	12*	145.7*	0.107*
COC(=O)c1ccccc1NC(=O)c1ccc(COc2cc(C)cc(C)c2)o1	-6.9	-9.46*	i	i	i	86.7*	i
N#Cc1cnn(-c2ccccc2)c1NC(=O)CN1CCN(c2ccccc2)CC1	-9.6	i	i	i	i	x	x
Cc1cccc(Sc2c(C=O)c3ccccc3n2C)c1	-6.1	-10.2*	i	i	i	110.3*	0.136*
C/C(=N\NC(=O)c1ccc(Br)cc1)C1C(=O)c2ccccc2C1=O	-22.5	i	i	i	i	x	x
Cc1ccc2c(c1)N(CC(=O)N1CCCC1)C(=O)c1cccnc1O2	-4.2	i	i	i	i	x	x
O=[N+]([O-])C(/C=C(/Cl)[N+](=O)[O-])=C(N1CCCCC1)N1CCCCC1	-7.6	i	i	i	i	x	x
Cc1ccc(S(=O)(=O)N(C)c2ccc3ccccc3c2)cc1	-37.9	-9.36*	i	i	i	121.7*	0.126*
COc1ccc(C(c2nnnn2Cc2cccs2)N2CCN(c3ccccc3F)CC2)cc1OC (centres undefined)	-2.6	i	i	i	i	x	x
SMILES	hERG rescue	KCNK3 inh	KCNK9 inh	KCNQ1 pot	KCNQ1 inh	KCNK3 inh conf	KCNK3 noninduced
CCCSc1nc(N2CCOCC2)c2c(c1C#N)CCCC2	-2.2	-11.5*	i	i	i	112.0*	0.152*
Cc1cc(SCC(=O)N/N=C/c2ccc(O)cc2O)nc2ccccc12	-0.7	-11.5*	i	i	i	147.0*	0.101*
Cc1cc(C)n(-c2nc(Nc3ccccc3)nc(-n3nc(C)cc3C)n2)n1	-1.5	i	i	i	i	x	x
Cc1cc(Cl)ccc1OC(C)C(=O)Nc1cnn(CCCC(=O)O)c1 (centres undefined)	-2.2	i	i	i	i	x	x
COc1ccccc1CNC(=O)COC(=O)COc1ccccc1Cc1ccccc1	-13.0	i	i	i	i	x	x
Cc1ccc(NC(=O)CSc2nc(=O)n(CCN(C)C)c3c2CCCC3)cc1Cl	-10.6	-10*	i	i	i	68.3*	i
O=C(CC(c1ccccc1)c1ccccc1)Nc1ccc(O)cc1	-8.8	-9.71*	i	i	i	88.0*	i
O=C(CC(c1ccccc1)c1ccccc1)Nc1ccc(Cl)cn1	-4.3	-8.9*	i	i	i	108.7*	i
COc1ccccc1/C=N/NC(=O)CC(=O)NCCc1ccccc1	-14.1	i	i	i	i	x	x
Cc1cccc2c1-c1sc(C(=O)N3CCc4ccccc4C3)cc1CO2	-7.2	-8.74*	i	i	i	87.3*	0.139*
C=CCc1cccc(Cl)c1OCCCNC1CCCC1	-4.2	i	i	i	i	x	x
CCCCC(=O)Nc1ccc(C(=O)c2ccccc2)cc1	-17.5	i	-6.81*	i	i	96.3*	i
COc1ccc(-c2csc(N(CC3CCCO3)C(=O)c3cccs3)n2)cc1 (centres undefined)	-14.2	-9.97*	i	i	i	116.7*	i
Cc1c(N)cc2c(c1N)C(C)(C)CC2(C)C	x	i	x	x	x	x	x
COc1ccccc1NC(=O)c1ccccc1Oc1ccccc1	-7.8	-8.8*	i	i	i	122.3*	0.121*
O=C(c1cccnc1)N1CCC(Oc2ccc(C(=O)N3CCCC(O)C3)cc2)CC1 (centres undefined)	-2.8	i	i	i	i	x	x
COc1cccc(OC)c1OCC(O)CN1CCN(c2ccccc2F)CC1 (centres undefined)	-2.9	i	i	i	i	x	x
CCCCOc1ccc(-c2c(C(=O)Nc3ccccc3)c(C)[nH]c(=S)c2C#N)cc1	-18.6	i	i	i	i	x	x
CCN(c1ccccc1)S(=O)(=O)c1ccc(OC)c(NC(=O)c2ccc(=O)[nH]c2)c1	x	i	x	x	x	x	x
COc1ccc(CNc2nc(-c3ccccc3)nc3ccccc23)cc1OC	-6.3	-16.6*	i	i	i	114.0*	0.136*
NS(=O)(=O)c1ccc(CCNC(=O)CSc2nc3ccsc3c(=O)n2CCCCC(=O)O)cc1	0.0	i	i	i	i	x	x
